Substitutions are numbered along the chain they refer to. Like-named read-outs stand apart in the source and are kept apart here. Where no end group is shown, it is not given here. [ ]: non-standard residue; d: D form. pT = C[C@@H](OP(=O)(O)O)[C@H](N)C(=O)O; pS = N[C@@H](COP(=O)(O)O)C(=O)O
Key:
[1] = target: Schizosaccharomyces pombe Nbs1 N-terminal FHA/BRCT-repeat fragment (1-324) (Schizosaccharomyces pombe) (UniProt O43070); experiment: ITC
[2] = target: human Nbs1 N-terminal FHA/BRCT-repeat fragment (1-382) (human) (UniProt O60934); experiment: ITC
[3] = target: T1, human Nbs1 (hNbs1) FHA/BRCT fragment (1-382) (Homo sapiens, UniProt O60934); experiment: ITC of phosphopeptides with wild-type hNbs1 N-terminal fragment; format: binding
T1 sequence (O60934 1-382): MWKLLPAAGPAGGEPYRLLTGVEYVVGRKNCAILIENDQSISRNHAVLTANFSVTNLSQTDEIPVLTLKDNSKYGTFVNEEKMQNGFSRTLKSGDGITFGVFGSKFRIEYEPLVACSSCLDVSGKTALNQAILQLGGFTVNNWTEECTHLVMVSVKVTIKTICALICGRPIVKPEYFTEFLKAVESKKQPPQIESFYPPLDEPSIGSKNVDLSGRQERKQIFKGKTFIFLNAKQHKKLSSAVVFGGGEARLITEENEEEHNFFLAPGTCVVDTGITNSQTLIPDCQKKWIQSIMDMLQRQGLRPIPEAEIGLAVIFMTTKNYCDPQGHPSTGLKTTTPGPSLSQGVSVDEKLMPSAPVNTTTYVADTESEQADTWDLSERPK

[4] = target: T2, spNbs1 FHA/BRCT2 region (1-324) (Schizosaccharomyces pombe, UniProt O43070); experiment: ITC of phosphopeptides with wild-type spNbs1 N-terminal fragment; format: binding
T2 sequence (O43070 1-324): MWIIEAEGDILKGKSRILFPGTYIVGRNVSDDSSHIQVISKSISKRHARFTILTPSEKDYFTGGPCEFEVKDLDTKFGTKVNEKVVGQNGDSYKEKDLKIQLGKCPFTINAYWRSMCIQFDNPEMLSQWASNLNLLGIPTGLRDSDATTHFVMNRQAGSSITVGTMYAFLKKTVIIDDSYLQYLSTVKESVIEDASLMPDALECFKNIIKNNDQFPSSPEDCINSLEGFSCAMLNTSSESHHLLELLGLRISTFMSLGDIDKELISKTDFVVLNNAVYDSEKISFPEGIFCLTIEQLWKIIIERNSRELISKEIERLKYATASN
Summary of the method: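 Purified recombinant […] N-terminal fragment of S. pombe Nbs1 titrated by ITC with the same Mdc1 phosphothreonine peptide used for the human protein. An unphosphorylated peptide of identical sequence was also tested. Affinity was derived from the titration.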

[5] = target: T3, human Nbs1 N-terminal FHA/BRCT-repeat fragment (1-382) (human, UniProt O60934 1-382); experiment: ITC
T3 sequence: T1 sequence (O60934 1-382)

hNbs1 (1-382) R28A = target: T4, hNbs1 (1-382) R28A (human, UniProt O60934 1-382, R28A); experiment: ITC
T4 sequence: T1 sequence (O60934 1-382) with R28A

hNbs1 (1-382) S42A = target: T5, hNbs1 (1-382) S42A (human, UniProt O60934 1-382, S42A); experiment: ITC
T5 sequence: T1 sequence (O60934 1-382) with S42A

hNbs1 (1-382) K160M = target: T6, hNbs1 (1-382) K160M (human, UniProt O60934 1-382, K160M); experiment: ITC
T6 sequence: T1 sequence (O60934 1-382) with K160M

spNbs1 (1-324) R27A = target: T7, spNbs1 (1-324) R27A (Schizosaccharomyces pombe, UniProt O43070 1-324, R27A); experiment: ITC
T7 sequence: T2 sequence (O43070 1-324) with R27A

Ctp1 Site 1 di-phosphorylated peptide (pSer-77/pThr-79)
fold weaker binding than the di-phosphorylated Site 2 peptide [1]: 30 fold

Ctp1 Site 1 peptide phosphorylated only on pThr-79
fold weaker binding than the di-phosphorylated Site 1 peptide [1]: 8 fold

Ctp1 Site 2 di-phosphorylated peptide (pSer-87 and pThr-89)
Kd [1]: 50 nM

Ctp1 Site 2 peptide phosphorylated only on pThr-89
fold weaker binding than the di-phosphorylated Site 2 peptide [1]: 10 fold

Ctp1 peptide containing singly phosphorylated Thr-78
Kd [1]: 200 nM

Mdc1 SDpTD mono-phosphorylated peptide
fold reduced affinity against the di-phosphorylated Mdc1 peptide [2]: 17 fold

Mdc1 pSDpTD motif di-phosphorylated peptide (Mdc1 residues 325-336) (from UniProt Q14676 325-336)
Kd [1]: 500 nM | Kd [2]: 1000 nM | stoichiometry N [2]: > 1

pSDTD: Mdc1 peptide of the same sequence in which the threonine was not phosphorylated (GFID[pS]DTDAEEE)
binding to hNbs1 (in words) [3]: neither spNbs1 nor hNbs1 bound | binding to hNbs1 (in words) ([3]; listed as mono-phosphorylated pSDTD): lack of hNbs1 interactions | binding to spNbs1 (in words) [4]: neither spNbs1 nor hNbs1 bound

FID[pS]D[pT]DVEEE [di-phosphorylated peptide with a core consensus of all six Mdc1 motifs (FIDpSDpTDVEEE)]
stoichiometry N [5]: > 1 | fold reduction of stoichiometry against wild-type hNbs1 (hNbs1 (1-382) R28A): ~2 fold | fold reduction of stoichiometry against wild-type hNbs1 (hNbs1 (1-382) S42A): ~2 fold | fold reduction of stoichiometry against wild-type hNbs1 (hNbs1 (1-382) K160M): ~2 fold

GFID[pS]D[pT]DAEEE [Mdc1 pSDpTD motif di-phosphorylated peptide (Mdc1 residues 325-336)]
fold reduction of apparent binding affinity against wild-type spNbs1 (spNbs1 (1-324) R27A): ~100 fold
